What was measured:
[1] = tested on: brain and liver proteomes; assay: CC-ABPP of in vivo protein targets of alkyne analogues; conditions: 10 mg/kg, i.p., 2 hr, FAAH(+/+) and (-/-) mice
Method in brief: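 Alkyne-tagged test compound given i.p. at 10 mg/kg to FAAH(+/+) and FAAH(-/-) mice; vehicle-treated mice of both genotypes served as controls. After 2 hr, mice were sacrificed and brain and liver proteomes collected. Proteomes were conjugated to a rhodamine-azide tag under click-chemistry conditions and resolved by gel with in-gel fluorescence scanning. FAAH was assigned as the 60 kDa band missing in FAAH(-/-) mice.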

[2] = tested on: brain and liver levels of AEA, PEA, OEA, 2-AG; assay: Tissue levels of FAAH substrates; format: in vivo, mice
FAAH in the brain = target: T1, FAAH in the brain (Mus musculus, UniProt O08914); assay: Competitive ABPP with FP-rhodamine, brain of treated mice; format: in vivo; conditions: for inactivation of FAAH in the brain: time course 1 to 24 hrs
T1 sequence (O08914 1-579): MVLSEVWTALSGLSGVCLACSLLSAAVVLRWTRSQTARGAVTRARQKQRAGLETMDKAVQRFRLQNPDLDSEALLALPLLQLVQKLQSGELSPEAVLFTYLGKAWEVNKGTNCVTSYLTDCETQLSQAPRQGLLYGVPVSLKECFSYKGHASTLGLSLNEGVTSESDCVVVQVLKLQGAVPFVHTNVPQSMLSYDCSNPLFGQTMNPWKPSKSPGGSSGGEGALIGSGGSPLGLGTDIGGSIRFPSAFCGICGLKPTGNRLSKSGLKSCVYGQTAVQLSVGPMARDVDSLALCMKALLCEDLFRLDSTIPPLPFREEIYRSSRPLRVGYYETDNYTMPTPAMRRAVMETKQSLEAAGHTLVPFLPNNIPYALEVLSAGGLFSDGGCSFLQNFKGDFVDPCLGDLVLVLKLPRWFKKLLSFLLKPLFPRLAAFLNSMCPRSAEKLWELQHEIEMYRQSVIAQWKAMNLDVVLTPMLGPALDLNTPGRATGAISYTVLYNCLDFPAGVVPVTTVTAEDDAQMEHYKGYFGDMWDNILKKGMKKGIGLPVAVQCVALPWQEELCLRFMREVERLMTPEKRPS

[3] = tested on: liver serine hydrolases (carboxylesterases); assay: Competitive ABPP with FP-rhodamine, liver of treated mice; format: in vivo; conditions: 10 mg/kg, i.p., 2 hr
[4] = target: T2, h/rFAAH ('humanized' rat-FAAH) (Rattus norvegicus, UniProt P97612, A377T/F194Y/I491V/L192F/S435N/V495M); assay: Inhibitor potency; format: biochemical; conditions: read-out: kinact/Ki h/rFAAH
T2 sequence (P97612 30-579 L192F/F194Y/A377T/S435N/I491V/V495M limits assumed): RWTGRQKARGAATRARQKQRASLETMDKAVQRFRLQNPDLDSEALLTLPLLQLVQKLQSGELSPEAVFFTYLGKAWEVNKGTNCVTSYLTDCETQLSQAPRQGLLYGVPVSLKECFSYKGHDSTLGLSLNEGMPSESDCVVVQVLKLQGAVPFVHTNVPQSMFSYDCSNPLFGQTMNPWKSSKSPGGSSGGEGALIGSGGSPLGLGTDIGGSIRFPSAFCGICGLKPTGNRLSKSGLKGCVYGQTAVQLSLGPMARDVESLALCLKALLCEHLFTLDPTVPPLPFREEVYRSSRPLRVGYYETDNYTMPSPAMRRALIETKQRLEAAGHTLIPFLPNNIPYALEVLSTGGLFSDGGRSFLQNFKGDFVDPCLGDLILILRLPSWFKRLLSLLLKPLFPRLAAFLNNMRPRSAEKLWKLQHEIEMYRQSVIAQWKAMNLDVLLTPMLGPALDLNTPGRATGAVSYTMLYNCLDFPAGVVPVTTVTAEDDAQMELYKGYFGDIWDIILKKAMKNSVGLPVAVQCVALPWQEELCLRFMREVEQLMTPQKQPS
Method in brief: (§1)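 Purified recombinant FAAH (human, rat, or humanized rat h/rFAAH) in an enzyme-coupled assay with oleamide as substrate. FAAH hydrolysis releases ammonia, which is coupled to stoichiometric NAD+ formation, read continuously. NAD+ production is linear over 40 min without inhibitor. Test compound is added from a DMSO stock. kinact and Ki are derived from progress curves and saturation plots fitted to a covalent inactivation model.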

[5] = tested on: CFA model of inflammatory pain; assay: CFA model of inflammatory pain, mechanical allodynia; format: in vivo, rat; conditions: for effect on mechanical allodynia in rats not treated with PF-3845: SR141716 10 mg/kg, SR144528 30 mg/kg, i.p.
Method in brief: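 Male Sprague-Dawley rats (200–250 g) received 0.15 ml CFA into the left hind paw plantar surface. On day 5, mechanical paw withdrawal thresholds were taken with von Frey hairs by the Dixon up-down method. Test compound was then given orally (1–30 mg/kg) in 5% N,N-dimethylacetamide/95% (40% 2-hydroxypropyl-β-cyclodextrin in water), and thresholds were re-measured 4 hr post-dose. Naproxen (10 mg/kg p.o.) served as reference. n=8/group; ANOVA, unpaired t-tests.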

FAAH [6] = target: T3, FAAH (Homo sapiens, UniProt O00519); assay: Inhibitor potency; format: biochemical; conditions: read-out: kinact/Ki hFAAH
T3 sequence (O00519 1-579): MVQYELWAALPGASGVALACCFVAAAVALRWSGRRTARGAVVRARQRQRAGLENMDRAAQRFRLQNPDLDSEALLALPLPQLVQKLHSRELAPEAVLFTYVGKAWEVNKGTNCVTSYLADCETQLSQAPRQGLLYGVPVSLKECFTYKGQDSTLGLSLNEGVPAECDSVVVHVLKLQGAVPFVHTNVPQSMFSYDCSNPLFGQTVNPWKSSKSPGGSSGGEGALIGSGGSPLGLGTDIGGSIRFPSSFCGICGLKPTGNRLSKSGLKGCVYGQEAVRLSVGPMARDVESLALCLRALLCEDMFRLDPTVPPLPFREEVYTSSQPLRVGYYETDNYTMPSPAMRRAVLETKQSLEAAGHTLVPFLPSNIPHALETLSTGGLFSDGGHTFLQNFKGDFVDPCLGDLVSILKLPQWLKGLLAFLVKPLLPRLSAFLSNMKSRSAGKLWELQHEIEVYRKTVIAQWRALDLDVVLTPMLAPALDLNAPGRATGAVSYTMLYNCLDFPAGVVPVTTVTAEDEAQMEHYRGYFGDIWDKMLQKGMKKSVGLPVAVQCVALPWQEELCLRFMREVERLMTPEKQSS
Method in brief: as §1

human FAAH-2 = target: T4, human FAAH-2 (Homo sapiens, UniProt Q6GMR7); assay: Inhibition of FAAH-2; format: biochemical
T4 sequence (Q6GMR7 1-532): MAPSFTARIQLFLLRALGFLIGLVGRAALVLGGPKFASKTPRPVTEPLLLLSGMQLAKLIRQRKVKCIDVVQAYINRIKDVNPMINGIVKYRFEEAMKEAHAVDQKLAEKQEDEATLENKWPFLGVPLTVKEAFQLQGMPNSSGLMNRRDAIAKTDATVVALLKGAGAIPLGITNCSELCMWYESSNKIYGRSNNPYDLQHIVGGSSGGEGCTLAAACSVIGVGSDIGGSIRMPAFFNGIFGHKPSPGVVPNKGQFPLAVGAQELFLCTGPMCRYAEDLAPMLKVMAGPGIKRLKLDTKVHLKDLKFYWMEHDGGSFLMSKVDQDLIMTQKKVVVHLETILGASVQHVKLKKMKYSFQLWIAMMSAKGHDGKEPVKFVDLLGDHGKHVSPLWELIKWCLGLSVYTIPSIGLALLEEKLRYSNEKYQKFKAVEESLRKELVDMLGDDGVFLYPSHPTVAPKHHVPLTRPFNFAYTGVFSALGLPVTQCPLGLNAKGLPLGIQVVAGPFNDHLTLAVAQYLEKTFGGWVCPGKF

rFAAH = target: T5, rFAAH (Rattus norvegicus, UniProt P97612); assay: Inhibitor potency; format: biochemical; conditions: read-out: kinact/Ki rFAAH
T5 sequence (P97612 1-579): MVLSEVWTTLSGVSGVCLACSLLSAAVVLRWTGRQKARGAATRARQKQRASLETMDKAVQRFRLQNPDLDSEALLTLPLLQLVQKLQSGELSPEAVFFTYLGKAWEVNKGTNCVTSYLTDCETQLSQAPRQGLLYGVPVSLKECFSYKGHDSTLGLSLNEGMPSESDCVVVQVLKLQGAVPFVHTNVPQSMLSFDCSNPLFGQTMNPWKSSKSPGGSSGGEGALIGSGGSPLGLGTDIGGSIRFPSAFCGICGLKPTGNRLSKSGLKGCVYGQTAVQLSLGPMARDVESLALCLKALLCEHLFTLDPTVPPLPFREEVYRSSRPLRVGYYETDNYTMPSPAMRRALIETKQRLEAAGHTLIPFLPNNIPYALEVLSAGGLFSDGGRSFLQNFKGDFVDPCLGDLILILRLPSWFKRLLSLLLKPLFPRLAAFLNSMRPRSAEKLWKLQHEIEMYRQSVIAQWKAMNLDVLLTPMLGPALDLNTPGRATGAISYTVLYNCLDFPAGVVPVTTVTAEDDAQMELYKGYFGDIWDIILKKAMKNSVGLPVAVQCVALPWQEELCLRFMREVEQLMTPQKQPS
Method in brief: as §1

[7] = tested on: FAAH activity and NAEs in brain, blood leukocytes/plasma, liver; assay: FAAH activity and NAE levels in tissues and blood of treated rats; format: in vivo, rat; conditions: 4 hr
FAAH [8] = target: T3, FAAH; assay: FAAH inhibition kinetics, enzyme-coupled assay with oleamide as substrate; format: biochemical

C#CCCCCCCCCCNC(=O)Oc1cccc(-c2cccc(C(N)=O)c2)c1 [JP104]
proteins labeled in brain (CC-ABPP) ([1]; brain): selectively reacted with a single protein in mouse brain | proteins labeled in liver (CC-ABPP) ([1]; liver): labeling a number of proteins that were found in both FAAH(+/+) and (-/-) mice

NC(=O)c1cccc(-c2cccc(OC(=O)NC3CCCCC3)c2)c1 [URB597, cyclohexyl carbamic acid 3′-carbamoyl-biphenyl-3-yl ester, reference compound]
time by which AEA levels return to near-baseline ([2]; 10 mg/kg, i.p., mice, brain): up to 7 hrs | inhibition of other FP-reactive serine hydrolases in brain (FAAH in the brain; 10 mg/kg, i.p., mice): none of the other FP-reactive serine hydrolases in this tissue were inhibited | brain FAAH activity at 24 hr (FAAH in the brain; 10 mg/kg, i.p., mice, 24 hr): nearly wild type levels of brain FAAH activity | inactivation of FAAH in the brain (FAAH in the brain; 10 mg/kg, i.p., mice): rapid and complete inactivation of FAAH in the brain | blockade of FP-labeling of additional liver serine hydrolases [3]: blocked FP-labeling of several additional liver serine hydrolases

O=C(Nc1cccnc1)N1CCC(Cc2cccc(Oc3ccc(C(F)(F)F)cn3)c2)CC1 [PF-3845]
kinact/KI [4]: 13300 M⁻¹ s⁻¹ | efficacy in CFA model at 1 mg/kg ([5]; 1 mg/kg p.o., 4 hr): efficacy was not observed | inhibition of mechanical allodynia, time course 2-8 hrs ([5]; 10 mg/kg, p.o., 2-8 hrs post-administration): significant inhibition of mechanical allodynia at all time points tested | minimum effective dose (MED), inhibition of mechanical allodynia ([5]; p.o., 1-30 mg/kg, rats, 4 hr post-dosing): 3 mg/kg | inhibition of pain responses at 10 and 30 mg/kg ([5]; p.o., 10 and 30 mg/kg, versus naproxen 10 mg/kg p.o.): equivalent, if not greater degree than the nonsteroidal anti-inflammatory drug naproxen | kinact/KI (FAAH [6]): 12600 M⁻¹ s⁻¹ | levels of 2-AG in brain or liver ([2]; 10 mg/kg, i.p., mice): did not show changes | elevations in brain levels of AEA (and other NAEs PEA, OEA) ([2]; 10 mg/kg, i.p., mice, brain): > 10 fold | time NAE elevations maintained at maximal levels (up to) ([2]; 10 mg/kg, i.p., mice, brain): 7 to 12 h | time of peak elevation in NAEs ([2]; 10 mg/kg, i.p., mice, brain): ~3 h | AEA, PEA, OEA levels at 24 hrs post-treatment ([2]; 10 mg/kg, i.p., mice, brain, 24 hrs): significant elevations | AEA, PEA and OEA levels in liver tissue ([2]; 10 mg/kg, i.p., mice, liver): significant elevations | endocannabinoid (AEA or 2-AG) levels in FAAH(-/-) mice ([2]; FAAH(-/-) mice): did not alter | duration of high AEA elevations ([2]; mice): at least 7 hrs | IC50 (human FAAH-2): > 10 µM | inhibition of other FP-reactive serine hydrolases in brain (FAAH in the brain; 10 mg/kg, i.p., mice): none of the other FP-reactive serine hydrolases in this tissue were inhibited | inactivation of FAAH in the brain (FAAH in the brain; 10 mg/kg, i.p., mice): rapid and complete inactivation of FAAH in the brain | inhibition at 10 mg/kg (FAAH in the brain; mouse, ip, read-out: brain FAAH inhibited at 24 hr): > 75% | kinact/KI (rFAAH): 3900 ± 780 M⁻¹ s⁻¹ | blockade of FAAH activity at 1 mg/kg ([7]; 1 mg/kg p.o.): near-complete blockade of FAAH activity | elevations in AEA at 1 mg/kg ([7]; 1 mg/kg p.o.): close to maximal elevations in AEA | increase of OEA and PEA in brain ([7]; p.o., brain): ~10 fold | maximal elevation of AEA in brain and plasma ([7]; p.o., brain and plasma): ~10 fold | increase of OEA and PEA in plasma ([7]; p.o., plasma): ~3 fold | kinact (FAAH [8]): 0.0033 ± 0.0002 s⁻¹ | kinact/KI (FAAH [8]): 14300 M⁻¹ s⁻¹ | improvement in potency (FAAH [8]; PF-3845 versus PF-750 (structure comparison)): ~20 fold | fold higher kinact/Ki value for FAAH (FAAH [8]; compared to PF-750 or URB597): 10-20 fold

SR144528 [reference compound]
effect on mechanical allodynia in rats not treated with PF-3845 [5]: neither the CB1 nor CB2 antagonist displayed significant effects

Cc1c(C(=O)NN2CCCCC2)nn(-c2ccc(Cl)cc2Cl)c1-c1ccc(Cl)cc1 [SR141716, reference compound]
effect on mechanical allodynia in rats not treated with PF-3845 [5]: neither the CB1 nor CB2 antagonist displayed significant effects
